Laboratory results as given in ChEMBL document CHEMBL1146569, “The pterocellins, novel bioactive alkaloids from the marine bryozoan Pterocella vesiculosa” (J Nat Prod, 2003).

Experiments:
RXF 393 = experiment: Growth inhibition of human RXF393 cells; type: functional
IGROV-1 = experiment: Growth inhibition of human IGROV1 cells; type: functional
NCI-H522 = experiment: Growth inhibition of human NCI-H522 cells; type: functional
NCI-H322M = experiment: Growth inhibition of human NCI-H322M cells; type: functional
MCF7 = experiment: Growth inhibition of human MCF7 cells; type: functional
UO-31 = experiment: Growth inhibition of human UO31 cells; type: functional
CAKI-1 = experiment: Growth inhibition of human Caki1 cells; type: functional
NCI-H23 = experiment: Growth inhibition of human NCI-H23 cells; type: functional
U-251 = experiment: Growth inhibition of human U251 cells; type: functional
NCI-H460 = experiment: Growth inhibition of human NCI-H460 cells; type: functional
HCT-15 = experiment: Growth inhibition of human HCT15 cells; type: functional
SF-539 = experiment: Growth inhibition of human SF539 cells; type: functional
MOLT-4 = experiment: Growth inhibition of human MOLT4 cells; type: functional
CCRF-CEM = experiment: Growth inhibition of human CCRF-CEM cells; type: functional
MDA-N = experiment: Growth inhibition of human MDA-N cells; type: functional
UACC-257 = experiment: Growth inhibition of human UACC257 cells; type: functional
OVCAR-5 = experiment: Growth inhibition of human OVCAR5 cells; type: functional
Pseudomonas aeruginosa = experiment: Antimicrobial activity against Pseudomonas aeruginosa assessed per disk; type: functional
T47D = experiment: Growth inhibition of human T47D cells; type: functional
TK-10 = experiment: Growth inhibition of human TK10 cells; type: functional
HOP-92 = experiment: Growth inhibition of human HOP92 cells; type: functional
[1] = Growth inhibition of human […] cells; type: functional
K562 = experiment: Growth inhibition of human K562 cells; type: functional
[2] = Cytotoxicity against african green monkey BSC1 cells at 40 ug/disk; type: cell-based; details: chlorocebus aethiops, bsc-1
How it was run: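 BSC-1 cells (ATCC CCL 26), a line derived from African green monkey kidney, are the host cells of the combined antiviral/cytotoxicity assay. Cytotoxicity is scored on these cells within that assay.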

LOX IMVI = experiment: Growth inhibition of human LOXIMVI cells; type: functional
SK-OV-3 = experiment: Growth inhibition of human SKOV3 cells; type: functional
HCC 2998 = experiment: Growth inhibition of human HCC2998 cells; type: functional
Escherichia coli = experiment: Antimicrobial activity against Escherichia coli assessed per disk; type: functional
HOP-62 = experiment: Growth inhibition of human HOP62 cells; type: functional
MDA-MB-231 = experiment: Growth inhibition of human MDA-MB-231 cells; type: functional
SK-MEL-28 = experiment: Growth inhibition of human SK-MEL-28 cells; type: functional
SN12C = experiment: Growth inhibition of human SN12C cells; type: functional
A549 = experiment: Growth inhibition of human A549 cells; type: functional
OVCAR-8 = experiment: Growth inhibition of human OVCAR8 cells; type: functional
[3] = Growth inhibition of human Hs 578T cells; type: functional
Candida albicans = experiment: Antimicrobial activity against Candida albicans assessed per disk; type: functional
OVCAR-3 = experiment: Growth inhibition of human OVCAR-3 cells; type: functional
A498 = experiment: Growth inhibition of human A498 cells; type: functional
KM12 = experiment: Growth inhibition of human KM12 cells; type: functional
SK-MEL-2 = experiment: Growth inhibition of human SK-MEL-2 cells; type: functional
SW-620 = experiment: Growth inhibition of human SW620 cells; type: functional
OVCAR-4 = experiment: Growth inhibition of human OVCAR4 cells; type: functional
M14 = experiment: Growth inhibition of human M14 cells; type: functional
PC-3 = experiment: Growth inhibition of human PC3 cells; type: functional
BT-549 = experiment: Growth inhibition of human BT549 cells; type: functional
[4] = read-out: LC50 (the source's name)

Molecule `COc1cn2c(cc1=O)C(=O)c1ccnc(CC(C)C)c1-2` [PTEROCELLIN A] has a GI50 (RXF 393) of 3.2 µM, an LC50 (RXF 393) of 46.6 µM and a TGI (RXF 393) of 12.3 µM. The GI50 (IGROV-1) was 2.1 µM, the TGI (IGROV-1) was 5.4 µM and the CC50 (IGROV-1; [4]) was 18.4 µM. For the same molecule, the GI50 (NCI-H522) was 1.7 µM, the TGI (NCI-H522) was 3.3 µM and the CC50 (NCI-H522; [4]) was 6.5 µM. For the same molecule, the GI50 (NCI-H322M) was 1.6 µM, the LC50 (concentration killing 50% of cells) (NCI-H322M) was 5.6 µM and the TGI (NCI-H322M) was 3 µM. The GI50 (MCF7) was 1.5 µM, the TGI (MCF7) was 4.9 µM and the CC50 (MCF7; [4]) was > 100 µM. For the same molecule, the GI50 (UO-31) was 2.2 µM, the TGI (UO-31) was 6.1 µM and the CC50 (UO-31; [4]) was 22.2 µM. For the same molecule, the GI50 (CAKI-1) was 2.1 µM, the TGI (CAKI-1) was 4.6 µM and the CC50 (CAKI-1; [4]) was 11.1 µM. For the same molecule, the GI50 (NCI-H23) was 0.3 µM, the LC50 (concentration causing 50% net cell kill) (NCI-H23) was 6.1 µM and the TGI (NCI-H23) was 1 µM. The GI50 (U-251) was 2.2 µM, the TGI (U-251) was 7.5 µM and the CC50 (U-251; [4]) was 42.5 µM. It also gave a GI50 (NCI-H460) of 0.8 µM, an LC50 (concentration causing 50% cell kill) (NCI-H460) of 7.1 µM and a TGI (NCI-H460) of 2.6 µM. For the same molecule, the GI50 (HCT-15) was 1.6 µM, the TGI (HCT-15) was 4.2 µM and the CC50 (HCT-15; [4]) was 17.3 µM. The GI50 (SF-539) was 1.8 µM, the TGI (SF-539) was 3.6 µM and the CC50 (SF-539; [4]) was 7.1 µM. For the same molecule, the GI50 (MOLT-4) was 3.5 µM, the LC50 (concentration killing 50% of cells) (MOLT-4) was > 100 µM and the TGI (MOLT-4) was > 100 µM. The GI50 (CCRF-CEM) was 0.05 µM, the TGI (CCRF-CEM) was 0.8 µM and the CC50 (CCRF-CEM; [4]) was > 100 µM. It also gave a GI50 (MDA-N) of 0.2 µM, a TGI (MDA-N) of 0.4 µM and a CC50 (MDA-N; [4]) of 0.6 µM. It also gave a GI50 (UACC-257) of 1.1 µM, a TGI (UACC-257) of 3 µM and a CC50 (UACC-257; [4]) of 7.9 µM. The GI50 (OVCAR-5) was 2 µM, the TGI (OVCAR-5) was 3.4 µM and the CC50 (OVCAR-5; [4]) was 5.6 µM. For the same molecule, the MIC (Pseudomonas aeruginosa) was >60 µg, the GI50 (T47D) was 1.8 µM and the TGI (T47D) was 6.5 µM. The CC50 (T47D; [4]) was > 100 µM, the GI50 (TK-10) was 3.1 µM and the TGI (TK-10) was 6.8 µM. For the same molecule, the CC50 (TK-10; [4]) was 23.1 µM, the GI50 (HOP-92) was 2.2 µM and the TGI (HOP-92) was 4.9 µM. It also gave a CC50 (HOP-92; [4]) of 14.1 µM, a GI50 [1] of 1.7 µM and a TGI [1] of 4.2 µM. The CC50 [1, 4] was > 100 µM, the GI50 (K562) was 3 µM and the LC50 (concentration killing 50% of cells) (K562) was > 100 µM. The TGI (K562) was > 100 µM, the Activity [2] was “Toxic” and the GI50 (LOX IMVI) was 1.3 µM. For the same molecule, the LC50 (LOX IMVI) was > 100 µM, the TGI (LOX IMVI) was 7.4 µM and the GI50 (SK-OV-3) was 6.1 µM. For the same molecule, the TGI (SK-OV-3) was 21.9 µM, the CC50 (SK-OV-3; [4]) was 59.2 µM and the GI50 (HCC 2998) was 1.6 µM. For the same molecule, the LC50 (concentration killing 50% of cells) (HCC 2998) was 6 µM, the TGI (HCC 2998) was 3.1 µM and the MIC (Escherichia coli) was >60 µg. It also gave a GI50 (HOP-62) of 1.7 µM, a TGI (HOP-62) of 3.1 µM and a CC50 (HOP-62; [4]) of 5.6 µM. It also gave a GI50 (MDA-MB-231) of 2.6 µM, a TGI (MDA-MB-231) of 14.1 µM and a CC50 (MDA-MB-231; [4]) of 51.7 µM. The GI50 (SK-MEL-28) was 1.9 µM, the TGI (SK-MEL-28) was 4.2 µM and the CC50 (SK-MEL-28; [4]) was 9.3 µM. For the same molecule, the GI50 (SN12C) was 1.7 µM, the LC50 (SN12C) was 6.5 µM and the TGI (SN12C) was 3.3 µM. The GI50 (A549) was 1.3 µM, the LC50 (50% cell kill concentration) (A549) was > 100 µM and the TGI (A549) was 5.1 µM. The GI50 (OVCAR-8) was 2.2 µM, the TGI (OVCAR-8) was 17.6 µM and the CC50 (OVCAR-8; [4]) was > 100 µM. The GI50 [3] was 6.3 µM, the TGI [3] was > 100 µM and the CC50 [3, 4] was > 100 µM. For the same molecule, the MIC (Candida albicans) was >60 µg, the GI50 (OVCAR-3) was 1.5 µM and the TGI (OVCAR-3) was 4.6 µM. For the same molecule, the CC50 (OVCAR-3; [4]) was 19.3 µM, the GI50 (A498) was 0.9 µM and the TGI (A498) was 2.2 µM. The CC50 (A498; [4]) was 5.1 µM, the GI50 (KM12) was 1.6 µM and the TGI (KM12) was 3.4 µM. For the same molecule, the CC50 (KM12; [4]) was 7.3 µM, the GI50 (SK-MEL-2) was 1.9 µM and the TGI (SK-MEL-2) was 3.4 µM. The CC50 (SK-MEL-2; [4]) was 6.3 µM, the GI50 (SW-620) was 1.5 µM and the LC50 (concentration killing 50% of cells) (SW-620) was 6.2 µM. For the same molecule, the TGI (SW-620) was 3.1 µM, the GI50 (OVCAR-4) was 1.7 µM and the LC50 (OVCAR-4) was 7.6 µM. The TGI (OVCAR-4) was 3.6 µM, the GI50 (M14) was 0.2 µM and the LC50 (concentration killing 50% of cells) (M14) was 4.6 µM. For the same molecule, the TGI (M14) was 0.8 µM, the GI50 (PC-3) was 2.9 µM and the LC50 (concentration killing 50% of cells) (PC-3) was 45.1 µM. It also gave a TGI (PC-3) of 8.4 µM, a GI50 (BT-549) of 1.7 µM and a TGI (BT-549) of 4 µM. It also gave a CC50 (BT-549; [4]) of 9.3 µM.
